# Assay results as given in PubChem BioAssay AID1385 (PCMD, 2008).
# In all, about 200,000 compounds went through this assay and about 170 (0.085%) were called active. This is one part of a sample in which actives are shown more often than they occur. Unmarked numbers belong to inactive results.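 Rule for the calls: active = inhibition above 40% at the single screening dose; inactive = the rest.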
# Biological target: DNA repair protein RAD51 homolog 1 (Homo sapiens) (UniProt Q06609)
# Assay: human RAD51 strand exchange inhibitors, primary screen, biochemical, fluorescence (AID 1385);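 note: 0% = DMSO control wells and 100% = blanks with heterologous ssDNA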
# Details: hRad51 DNA strand exchange, fluorescence dequenching; at 10 µM; stronger effect = higher value
# Outline: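 Test system: preformed human Rad51 ssDNA filaments. Compound dosing: single dose, 10 µM final compound. Incubation: filaments 15 min 37 °C, then compound 30 min. Technique: FRET fluorescence dequenching, excitation 485 nm, emission 520 nm. Read-out basis: percent inhibition from fluorescence, normalised to plate control and blank means. Benchmarks: plate controls and plate blanks.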
# Chain of DNA repair protein RAD51 homolog 1 (Homo sapiens) (Q06609 whole entry, looked up): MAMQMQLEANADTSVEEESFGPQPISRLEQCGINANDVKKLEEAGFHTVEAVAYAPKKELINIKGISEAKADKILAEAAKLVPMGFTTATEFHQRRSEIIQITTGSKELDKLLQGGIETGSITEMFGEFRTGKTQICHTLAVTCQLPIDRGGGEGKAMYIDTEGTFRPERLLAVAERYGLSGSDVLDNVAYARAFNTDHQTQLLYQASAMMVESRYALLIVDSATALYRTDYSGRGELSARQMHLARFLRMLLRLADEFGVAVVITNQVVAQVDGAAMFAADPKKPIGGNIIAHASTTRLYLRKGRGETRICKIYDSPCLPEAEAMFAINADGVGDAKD
row,SMILES,inhibition
1,CC(OC(=O)c1ccc(NS(=O)(=O)c2ccc3[nH]c(=O)[nH]c3c2)cc1)C(=O)Nc1cccc(Cl)c1Cl (centres undefined),1.25%
2,N#CC1=C(N)Oc2c(ccc3cccnc23)C1c1ccncc1 (centres undefined),12.7%
3,Nc1ccccc1SC(C[N+](=O)[O-])c1ccccc1 (centres undefined),14.8%
4,COc1ccc(Cc2nnc(NS(=O)(=O)Cc3ccccc3)s2)cc1,-0.75%
5,O=C(O)COCC(=O)NCc1csc2ccc(Cl)cc12,15%
6,COc1cccc(CC(=O)Nc2ccc(-c3csc(C)n3)cc2)c1,6%
7,COc1ccc(CN2CCOC2=O)cc1OC,-3.27%
8,Cc1cc(C(=O)OCC(=O)Nc2nccs2)c2ccccc2n1,-4.52%
9,OC(CNCc1ccc2c(c1)OCO2)COc1ccccc1 (centres undefined),1.14%
10,Cc1ccc(Nc2c3c(nc4ccccc24)CCC3)cc1,16.7%
11,Cc1cc(N2CCN(c3ccccc3)CC2)nc(N2CCOCC2)n1,26.8%
12,CC1CN(c2nc(Nc3ccccc3)nc(N)c2[N+](=O)[O-])CC(C)O1 (centres undefined),-23.5%
13,CC(=O)N/C(=C\c1ccc(F)cc1)C(=O)NC(Cc1ccccc1)C(=O)O (centres undefined),5.67%
14,CCn1c(SCC(=O)N/N=C/c2ccccc2OCC(=O)O)nnc1-c1ccc(C(C)(C)C)cc1,8.66%
15,NS(=O)(=O)c1ccc(CNC(=O)c2cnccn2)cc1,7.99%
16,C/C=C/C(=O)Nc1ccc(N2CCN(c3ccc(C(F)(F)F)cn3)CC2)nc1,19.9%
17,CCCc1c(C(=O)Nc2ccc(F)cc2)cnn1-c1ccccc1,-9.46%
18,O=C(CCl)Nc1cccc(CP(=O)(c2ccccc2)c2ccccc2)c1,3.48%
19,Cn1c(SCC(=O)N/N=C/c2ccc(O)c(O)c2)nc2ccccc21,-10.2%
20,CC(O)c1nc2c(c(=O)n(C)c(=O)n2C)n1C (centres undefined),-23.8%
21,O=C(c1ccc(F)cc1)n1c(=S)nc2ccccn21,15.3%
22,O=C1/C(=C/c2coc3ccc(O)cc3c2=O)SC(=S)N1c1ccccc1,-16.3%
23,N#Cc1ccc(Oc2ccc(C(F)(F)F)cc2NC(=O)c2ccc(F)cc2)cc1,18.6%
24,CCN(CC)CCOc1ccc2c(c1)C(=NNC(=O)c1ccccn1)c1cc(OCCN(CC)CC)ccc1-2,99% (active)

row,SMILES,inhibition
1,COCc1cc(=O)[nH]c(-c2ccc(C(F)(F)F)cc2)n1,7.88%
2,NNC(=O)c1cccc(COCC(F)(F)C(F)F)c1,8.15%
3,CC(C)(C)n1cnnc1Sc1ccc([N+](=O)[O-])cn1,25.8%
4,Cc1ccc(C(=O)COc2cccc(NC(=O)c3ccco3)c2)cc1,89.3% (active)
5,COc1ccc(CCNC2=C(Cl)C(=O)N(Cc3ccccc3)C2=O)cc1OC,8.51%
6,COc1ccc(/C(C)=N/N2CCOCC2)c(O)c1,16.1%
7,Cc1cc(=O)oc2cc(OCC(=O)Nc3nnc(C4CC4)s3)ccc12,27.8%
8,O=[N+]([O-])c1ccc(N/N=C/c2ccccc2)cc1,-5.09%
9,COC(=O)c1cc(C(=O)OCC(=O)Nc2cc(C)on2)cc([N+](=O)[O-])c1,-19.8%
10,Cc1cc(C)nc(Nc2n[nH]c(-c3ccccc3N)n2)n1,22.9%
11,COc1ccc(NC(=O)C2=C(C)NC(=O)NC2c2ccccc2[N+](=O)[O-])cc1 (centres undefined),0.69%
12,FC(F)(F)c1cccc(-c2nc(COc3ccc(Cl)cc3Cl)no2)c1,4.51%
13,Cc1c(NC(=O)CN2C(=O)C(=O)N(Cc3ccccc3)C2=O)c(=O)n(-c2ccccc2)n1C,1.05%
14,CCNc1nc(NCC)nc(N/N=C/c2ccc(O)c(OC)c2)n1,5.6%
15,COc1cccc(Nc2nc(N)c([N+](=O)[O-])c(NCc3ccco3)n2)c1,1.8%
16,O=C(NC1C2CC3CC(C2)CC1C3)c1ccc(N2CCNCC2)c([N+](=O)[O-])c1 (centres undefined),-5.43%
17,CC(C)CC(=O)NC(=S)NCc1ccccc1,1.47%
18,NC(=O)c1nnsc1-c1ccc(-c2snnc2C(N)=O)cc1,-31.9%
19,CCc1nc(NCCO)c(C#N)c2c1CCCC2,18.4%
20,Nc1ccccc1C(=O)NC1CCCCNC1=O (centres undefined),11.6%
21,CCCc1ccc(C(=O)[C@@H]2[C@@H](C(C)=O)N3c4ccc(F)cc4C=C[C@@H]3[C@@]23C(=O)Nc2ccccc23)cc1,10.1%
22,Cc1c(CCC(=O)O)c(=O)oc2cc3occ(-c4ccccc4)c3cc12,3.32%
23,O=C(NCCN1CCOCC1)c1ccc2c(c1)N(Cc1ccc(Cl)cc1)CCS2,22.5%
24,CC(C)(C)c1cc(NC(=O)NN2CCOCC2)nn1-c1c(Cl)cc(Cl)cc1Cl,-14%

row,SMILES,inhibition
1,COc1ccc(/C=N/n2nnnc2N)cc1OC,-13.6%
2,COCCn1c(SCC(=O)c2[nH]c(C)c(C(C)=O)c2C)nc2ccccc2c1=O,-4.09%
3,CCOC(=O)c1ccc(S(=O)(=O)N(CCO)Cc2cc3cc(OC)c(OC)cc3[nH]c2=O)cc1,-11%
4,CCCOc1ccc(Cl)cc1Nc1nc(NCCO)nc(N2CCCC2)n1,6.75%
5,O=S(=O)(c1cccc(-c2nnc3n2CCCCC3)c1)N1CCOCC1,6.72%
6,O=C(Cc1cccc2ccccc12)NNC(=O)Nc1ccc(Cl)cc1,18.3%
7,CN(C)S(=O)(=O)c1ccc(C(=O)NCC(C)(C)N2CCOCC2)cc1,-11.7%
8,CCNC(=S)N1CCN(CCN=CC2=C(O)CC(C)(C)CC2=O)CC1,16.2%
9,Cc1cc(NC(=O)OC(C)C)ccc1-c1ccc(NC(=O)OC(C)C)cc1C,-19.8%
10,CC(NC(=O)C(=O)Nc1nccs1)c1ccccc1 (centres undefined),2.32%
11,Cc1ccc(NC(=O)/C(=C/c2ccc([N+](=O)[O-])cc2)NC(=O)c2ccccc2)cc1,-17.5%
12,CCn1c(CN2C(=O)CSc3ccccc32)n[nH]c1=S,3.47%
13,O=C1NNC(c2ccccc2)=N/C1=C\c1ccc(Cl)cc1,-17%
14,NC(=O)c1ccc(NC(=O)COC(=O)c2ccc([N+](=O)[O-])cc2)cc1,-14.5%
15,O=C(O)c1ccccc1C(=O)Nc1ccccc1[N+](=O)[O-],10.6%
16,CC(C)(C)c1cc(C(=O)NN)n(Cc2ccc(Cl)cc2Cl)n1,9.98%
17,CC1Cc2ccccc2N1CC(=O)Nc1ccc(S(N)(=O)=O)cc1 (centres undefined),-6.22%
18,Cc1onc(-c2c(Cl)cccc2Cl)c1C(=O)NNC(=O)c1c(-c2c(Cl)cccc2Cl)noc1C,9.44%
19,CCOC(=O)CN(C(=O)COc1nc(C)cc(C)c1C#N)c1ccc(Cl)cc1,1.01%
20,NCC(=O)c1cccc2ccc[n+]([O-])c12,-0.26%
21,CCCc1nc2c(c(=O)c3ccccc3n2C)c(=O)n1-c1cc(C)cc(C)c1,20%
22,O=C(O)c1ccc(/C=N/Nc2nc(N3CCCCC3)nc(N3CCCCC3)n2)cc1,8.17%
23,CCOc1cc(NC(=O)c2ccccn2)c(OCC)cc1NC(=O)c1ccc(OC)cc1,0.44%
24,Cc1ccc(-c2csc(-c3cc(C)on3)n2)cc1,9.91%

row,SMILES,inhibition
1,Cc1cccn2c(CNCC(C)Oc3cccnc3)c(C(=O)N3CCOCC3)nc12 (centres undefined),-2.58%
2,Cc1ccc(N2C(=O)CN=C2Nc2nc(C)cc(C)n2)cc1,7.92%
3,COc1ccccc1Cn1c(CO)nc2ccccc21,-28.4%
4,CC(C)CCN1NC2(CCC(C)CC2)NC1=S (centres undefined),7.9%
5,O=[N+]([O-])c1ccc2c(c1)C(O)n1nc(-c3ccccc3)nc1S2 (centres undefined),0.18%
6,CCC(=O)NC(=Nc1nc2ccccc2s1)NC(=O)CC,-4.35%
7,COc1ccc(NC(=O)CSc2ncnc3[nH]ncc23)cc1,-5.26%
8,CC(=O)c1ccc(NC(=O)C2CC(=O)Nc3nc4ccccc4n32)cc1 (centres undefined),-1.17%
9,Cc1ccc(NC(=O)C/C(N)=N/O)cc1Cl,-4.43%
10,CC(=O)NCc1ccc(S(=O)(=O)NC2CCN(Cc3ccccc3)CC2)cc1,-43.1%
11,CCOC(=O)c1cc(C)nc(S(C)(=O)=O)c1C#N,16%
12,CCOC(=O)COc1nc(C)cc(C(F)(F)F)c1C#N,-33.8%
13,COc1ccc2nc(NC(=O)NC3CCCCC3)sc2c1,-16.2%
14,COc1ccccc1/C=C/C=N/NC(=O)CN1CCN(Cc2ccccc2)CC1,-30.5%
15,CN(C)S(=O)(=O)c1ccc(Cl)c(NC(=O)COC(=O)CC(NC(N)=O)c2ccc(Cl)cc2)c1 (centres undefined),-44.1%
16,CNC1(c2nnnn2-c2c(C)cccc2C)CCOC(C)(C)C1 (centres undefined),5.82%
17,COc1ccccc1N1CCN(C(=O)CSc2ncnc3c2cnn3-c2ccc(C)c(C)c2)CC1,-12.6%
18,O=c1cc(CCl)nc2scc(-c3ccccc3)n12,-3.51%
19,CC1(C)C2CC[C@]3(C)C(CC=C4[C@@H]5C[C@@](C)(CO)CC[C@]5(C(=O)O)CC[C@]43C)[C@@]2(C)CC[C@@H]1O (some centres undefined),6.09%
20,Cc1nnc(Nc2ccccc2F)s1,21.3%
21,COC(=O)C1=C[C@@H](C(=O)OC)[C@@H]2C3=C(C(=O)[C@]2(C)NC(=O)c2ccccc2)[C@H](C)n2c(=O)n(C)c(=O)n2[C@@H]3C1,-1.64%
22,CC(C)CC(=O)N/C(N)=N/c1nc2ccccc2s1,82.8% (active)
